Experimental findings from ChEMBL document CHEMBL1149397, “Trace amine-associated receptor agonists: synthesis and evaluation of thyronamines and related analogues” (J Med Chem, 2006) are described below.

Active and inactive are the calls of the source. The calls are words filed in the database; no cut-off is given here.

Assay [1] has as its target Trace amine-associated receptor 1 (Mus musculus, UniProt Q923Y8). Description: Activity at mouse TAAR1 by measuring cAMP accumulation in HEK293 cells. Format: functional, cell-based. A digest of the protocol: (§1)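 HEK293 cells stably transfected with rat or mouse TAAR1, harvested and preincubated in Krebs-Ringer-HEPES with 200 µM IBMX. Then 1 h at 37 °C in KRH with 100 µM IBMX plus test compound, forskolin (10 µM) or DMSO vehicle. cAMP was measured by [³H]cAMP competitive binding after boiling, as % of forskolin control. EC₅₀ came from concentration-response curves, triplicate runs, averaged over experiments.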

The target in assay [2] is Trace amine-associated receptor 1 (Rattus norvegicus, UniProt Q923Y9). Put plainly: Activity at rat TAAR1 by measuring cAMP accumulation in HEK293 cells. The class given is functional, cell-based. A digest of the protocol:
as §1
(In general: Changes in cAMP serve as a functional read-out for many G protein-coupled receptors.)

In assay [3] the test system is Mus musculus. Description: Hypothermia induction in C57BL/6J mice at 50 mg/kg, ip. The class given is functional, organism-based. Details: dose 50 mg/kg. A digest of the protocol: (§2)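 Male C57BL/6J mice, about 7-10 weeks old, dosed i.p. at 2, 10, 25 or 50 mg/kg. Vehicle was 100% DMSO, or 60-65% DMSO in saline for some compounds. Rectal temperature was taken before dosing and at 30, 60, 120, 180, 240 and 1440 min, with room at 19-21 °C. Groups were 2-4 mice, analysed by two-way ANOVA with Bonferroni post hoc tests (P < 0.05).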

The test system of assay [4] is Mus musculus. Description: Efficacy for hypothermia induction in ip dosed C57BL/6J mice. Format: functional. A digest of the protocol:
as §2

Chain of Trace amine-associated receptor 1 (Mus musculus, UniProt Q923Y8) (Q923Y8 whole entry): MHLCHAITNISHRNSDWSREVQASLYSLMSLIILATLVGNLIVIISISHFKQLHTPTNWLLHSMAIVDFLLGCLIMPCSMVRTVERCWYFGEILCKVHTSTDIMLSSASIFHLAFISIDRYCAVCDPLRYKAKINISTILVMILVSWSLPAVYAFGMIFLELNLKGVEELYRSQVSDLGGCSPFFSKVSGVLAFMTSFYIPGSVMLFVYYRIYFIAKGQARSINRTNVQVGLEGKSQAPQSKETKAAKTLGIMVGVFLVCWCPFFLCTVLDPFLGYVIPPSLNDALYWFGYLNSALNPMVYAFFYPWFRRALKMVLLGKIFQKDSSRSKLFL
Chain of Trace amine-associated receptor 1 (Rattus norvegicus, UniProt Q923Y9) (Q923Y9 whole entry): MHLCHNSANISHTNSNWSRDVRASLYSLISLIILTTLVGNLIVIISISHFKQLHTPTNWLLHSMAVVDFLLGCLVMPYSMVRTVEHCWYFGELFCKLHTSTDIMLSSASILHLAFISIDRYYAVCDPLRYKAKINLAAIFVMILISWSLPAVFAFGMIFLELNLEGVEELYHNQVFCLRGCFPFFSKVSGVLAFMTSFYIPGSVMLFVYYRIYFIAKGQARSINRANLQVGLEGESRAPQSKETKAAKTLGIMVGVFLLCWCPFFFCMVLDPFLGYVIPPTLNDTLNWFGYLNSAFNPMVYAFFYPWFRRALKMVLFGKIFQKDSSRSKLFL

As for `NCCc1ccc(Oc2ccc(O)cc2)cc1` [THYRONAMINE], it took 1000 nM to reach a half-maximal effect in assay [1] (EC50).
For `NCCc1ccc(Oc2ccccc2)cc1`, the EC50 (as a rule, the concentration that produces a half-maximal response) in assay [2] came out at 38 nM; in assay [1], 296 nM.
As to `NCCc1ccc(Oc2ccc(O)c(I)c2)c(I)c1`, in assay [1], the EC50 stood at 1000 nM.
In the case of `CNCCc1ccc(Oc2ccc(OC)cc2)c(I)c1`, the EC50 in assay [2] is 107 nM; in assay [1], over 1000 nM.
As for `Cc1cc(C)cc(COc2ccc(CCN)cc2)c1`, the EC50 in assay [2] turned out to be 137 nM; in assay [1] it was 98 nM.
Regarding `OCCc1ccc(Oc2ccc(O)cc2)c(I)c1`, the EC50 in assay [2] and in assay [1] was over 1000 nM throughout.
On to `COc1cc(COc2ccc(CCN)cc2)cc(OC)c1`, for which the figures for the EC50 in assay [2] and in assay [1] were 333 nM and 123 nM, respectively.
With `NCCc1cc(I)c(Oc2ccc(O)cc2)c(I)c1`, in assay [1], the EC50 was determined as 371 nM. That is a sub-micromolar value.
In the case of `NCCc1ccc(Oc2ccccc2)c(I)c1`, the EC50 was 2.4 nM in assay [2] and 35 nM in assay [1]. In assay [3], the outcome was Active. Also, the ED50 (usually the dose at which the effect has come halfway, by size or by number of responders) in assay [4] is 30 µmol/kg.
With `Cc1cc(CCN)ccc1Oc1ccc(O)cc1`, the results for the EC50 in assay [2] and in assay [1] were 33 nM and 116 nM, respectively. The outcome in assay [3] was Active.
For the compound `NCCc1ccc(Oc2cc(I)c(O)c(I)c2)c(I)c1`, the EC50 in assay [2] and in assay [1] was over 1000 nM in each case.
Take `NCCc1cc(I)c(Oc2cc(I)c(O)c(I)c2)c(I)c1`: the EC50 in assay [1] was over 1000 nM.
Regarding `CNCCc1ccc(Oc2ccc(F)cc2)c(I)c1`, the half-maximal effective concentration (EC50) in assay [2] amounted to 2.7 nM; in assay [1], 32.5 nM. In addition, the result in assay [3] was Active.
For `NCCc1ccc(OCc2ccccc2)cc1`, the results for the EC50 in assay [2] and in assay [1] were 209 nM and 168 nM, respectively.
As to `NCCc1ccc(OCCCCc2ccccc2)cc1`, the EC50 in assay [2] turned out to be 43 nM; in assay [1] it was 80 nM.
On to `CN(C)CCc1ccc(OCc2ccccc2)cc1`, for which the EC50 in assay [2] was over 1000 nM; in assay [1], 192 nM.
For the compound `c1ccc(CNCCc2ccc(OCc3ccccc3)cc2)cc1`, the EC50 in assay [2] and in assay [1] was over 1000 nM each time.
`NCCc1ccc(OCc2ccc(C(F)(F)F)cc2)cc1`: the EC50 worked out at 55 nM in assay [2] and 20.2 nM in assay [1].
Turning to `CNCCc1ccc(Oc2ccc(C(F)(F)F)cc2)c(I)c1`, the EC50 in assay [2] and in assay [1] was over 1000 nM in each case.
As for `CCCCNCCc1ccc(OCc2ccccc2)cc1`, the EC50 in assay [2] and in assay [1] was over 1000 nM in each case.
Turning to `NCCc1ccc(OCc2ccccc2)c(I)c1`, the EC50 in assay [2] turned out to be 77 nM; in assay [1], 221 nM.
Regarding `NCCc1ccc(OCC(=O)c2ccccc2)cc1`, the EC50 is 309 nM in assay [2] and 83 nM in assay [1].
`CNCCc1ccc(OCc2ccccc2)c(I)c1`: the EC50 is 68 nM in assay [2] and 106 nM in assay [1].
On to `NCCc1ccc(OCc2c(F)c(F)c(F)c(F)c2F)cc1`, for which the half-maximal effective concentration (EC50) in assay [2] and in assay [1] was over 1000 nM in each case.
Regarding `NCCc1ccc(OCc2ccc(C(F)(F)F)cc2)c(I)c1`, the figures for the EC50 in assay [2] and in assay [1] were over 1000 nM and 284 nM, respectively.
`NCCc1cc(I)c(Oc2ccc(O)c(I)c2)c(I)c1` registered an EC50 in assay [1] of over 1000 nM.
Consider `CNCCc1ccc(OCc2ccc(C(F)(F)F)cc2)cc1`, for which the EC50 in assay [2] was found to be 61 nM; in assay [1], 12 nM. For the same compound, in assay [3], the result was Active.
Turning to `CNCCc1ccc(Oc2ccc(O)cc2)c(I)c1`, the EC50 in assay [2] came to 18 nM; in assay [1], 221 nM.
Regarding `NCCc1ccc(OCCCc2ccccc2)cc1`, the results for the EC50 in assay [2] and in assay [1] were 89 nM and 102 nM, respectively.
As for `NCCc1ccc(Oc2cc(I)c(O)c(I)c2)cc1`, the EC50 in assay [2] and in assay [1] was over 1000 nM each time.
On to `NCCc1ccc(OCc2ccc([N+](=O)[O-])cc2)cc1`, for which the EC50 in assay [2] was determined as 64 nM; in assay [1], 21.5 nM.
Regarding `NCCc1ccc(Oc2ccc(O)c(I)c2)cc1`, the EC50 was 800 nM in assay [2] and over 1000 nM in assay [1].
Taken in the same sequence, the figures for `CCCNCCc1ccc(OCc2ccccc2)cc1` were over 1000 nM and over 1000 nM.
Turning to `NCCc1ccc(OCc2ccc(F)cc2)cc1`, the figures for the EC50 in assay [2] and in assay [1] were 72 nM and 38.5 nM, respectively.
Consider `NCCc1ccc(OCCc2ccccc2)cc1`, for which the EC50 was 203 nM in assay [2] and 207 nM in assay [1].
Turning to `CNCCc1ccc(OCc2ccccc2)cc1`, the values for the EC50 in assay [2] and in assay [1] were 119 nM and 54 nM, respectively.
In the case of `COc1cccc(COc2ccc(CCN)cc2)c1`, the figures for the EC50 in assay [2] and in assay [1] were 141 nM and 194 nM, respectively.
Taken in the same sequence, the figures for `CCNCCc1ccc(OCc2ccccc2)cc1` were over 1000 nM and 71 nM.
